Source: ChEMBL document CHEMBL5131497, “Design, Synthesis, and Characterization of TNP-2198, a Dual-Targeted Rifamycin-Nitroimidazole Conjugate with Potent Activity against Microaerophilic and Anaerobic Bacterial Pathogens” (J Med Chem, 2022)
In brackets after ≈: the same amount, converted by molar mass.

Experiments:
Helicobacter pylori [1] = assay: Antibacterial activity against metronidazole/rifampicin-resistant Helicobacter pylori CB1771 harboring rpoBL525I/D530N/rdxAE75stop mutant measured after 5 days by agar dilution method; assay type: functional; conditions: CB1771, 120 h, time 5 day
Outline: (§1)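 Agar dilution per CLSI. Wild-type ATCC 700392 (CB1531) and its derivatives carry defined resistance determinants. Drugs, alone or in 1:1 molar mixtures, were diluted 2-fold from 100× stocks into Mueller–Hinton agar with aged (≥2 weeks) sheep blood (5% v/v). MIC read after 5 days at 35 °C under microaerobic conditions from a campylobacter gas-generating system.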

Clostridioides difficile [2] = assay: Antibacterial activity against Clostridioides difficile CB1921 ATCC BAA1382 at 1:1 compound to rifampicin molar ratio measured after 3 days in presence of rifampicin; assay type: functional; conditions: CB1921 ATCC BAA1382, 72 h, time 3 day
Clostridioides difficile [3] = assay: Antibacterial activity against rifampicin/fluoroquinolone-resistant Clostridioides difficile CB1942 harboring rpoBQ489K/gyrAD71Y/T82A mutant at 1:1 compound to rifampicin molar ratio measured after 3 days in presence of rifampicin; assay type: functional; conditions: CB1942, 72 h, time 3 day
Clostridioides difficile [4] = assay: Antibacterial activity against rifampicin/fluoroquinolone-resistant Clostridioides difficile CB1940 harboring rpoBQ489K/gyrAA118S mutant at 1:1 compound to rifampicin molar ratio measured after 3 days in presence of rifampicin; assay type: functional; conditions: CB1940, 72 h, time 3 day
Bacteroides uniformis = assay: Antibacterial activity against Bacteroides uniformis MMX 1277; assay type: functional
Helicobacter pylori [5] = assay: Antibacterial activity against rifampicin resistant Helicobacter pylori harboring rpoBL525I/D530N mutant; assay type: functional
Helicobacter pylori [6] = assay: Antibacterial activity against metronidazole/rifampicin-resistant Helicobacter pylori CB1893 harboring rpoBL525I/D530N/rdxAR16S mutant at 1:1 compound to rifampicin molar ratio measured after 5 days in presence of rifampicin by agar dilution method; assay type: functional; conditions: CB1893, 120 h, time 5 day
Outline: (§2)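 Agar dilution MIC per CLSI. Resistant derivatives of wild-type ATCC 700392 carrying defined rpoB/rdxA mutations. Test agent combined 1:1 molar with the partner drug. Agents prepared from 100× stocks and serially 2-fold diluted into Mueller–Hinton agar containing 5% v/v aged (≥2 weeks) sheep blood. Plates incubated 5 days at 35 °C under a microaerobic atmosphere from a gas-generating system.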

Gardnerella vaginalis [7] = assay: Antibacterial activity against Gardnerella vaginalis clinical isolate USA; assay type: functional
Bacteroides fragilis = assay: Antibacterial activity against metronidazole-resistant Bacteroides fragilis MMX 3387; assay type: functional
[8] = test system: Porphyromonas asaccharolytica; assay: Antibacterial activity against metronidazole-resistant Prevotella asaccharolytica MMX 3552; assay type: functional
Phocaeicola vulgatus = assay: Antibacterial activity against metronidazole-resistant Bacteroides vulgatus 3490; assay type: functional
Clostridioides difficile [9] = assay: Antibacterial activity against fluoroquinolone-resistant Clostridioides difficile CB1939 at 1:1 compound to rifampicin molar ratio measured after 3 days in presence of rifampicin; assay type: functional; conditions: CB1939, 72 h, time 3 day
Helicobacter pylori [10] = assay: Antibacterial activity against Helicobacter pylori clinical isolate China; assay type: functional
Helicobacter pylori [11] = assay: Antibacterial activity against rifampicin-resistant Helicobacter pylori CB1902 harboring rpoBV149F mutant at 1:1 compound to rifampicin molar ratio measured after 5 days in presence of rifampicin by agar dilution method; assay type: functional; conditions: CB1902, 120 h, time 5 day; outline: as §1
Clostridioides difficile [12] = assay: Antibacterial activity against Clostridioides difficile clinical isolate USA; assay type: functional
Helicobacter pylori [13] = assay: Antibacterial activity against rifampicin-resistant Helicobacter pylori CB1903 harboring rpoBD530V mutant at 1:1 compound to rifabutin molar ratio measured after 5 days in presence of rifabutin by agar dilution method; assay type: functional; conditions: CB1903, 120 h, time 5 day
Outline: (§3)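 Agar dilution per CLSI: two-fold serial dilutions from 100× stocks in Mueller–Hinton agar with aged (≥2 weeks) sheep blood (5% v/v). Strains were wild-type ATCC 700392 (CB1531) and derived mutants carrying defined resistance determinants. MIC was read after 5 days at 35 °C under microaerobic conditions from a campylobacter gas-generating system. Routine culture was on TSA with 5% sheep blood.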

Campylobacter gracilis = assay: Antibacterial activity against Bacteroides gracilis ATCC 33236 MMX 1270; assay type: functional
Staphylococcus aureus = assay: Antibacterial activity against Staphylococcus aureus ATCC 29213; assay type: functional
Veillonella parvula = assay: Antibacterial activity against Veillonella parvula ATCC 17745 MMX 1272; assay type: functional
Helicobacter pylori [14] = assay: Antibacterial activity against metronidazole-resistant Helicobacter pylori CB1573 harboring rdxAR16S mutant measured after 5 days by agar dilution method; assay type: functional; conditions: CB1573, 120 h, time 5 day; outline: as §1
Helicobacter pylori [15] = assay: Antibacterial activity against rifampicin-resistant Helicobacter pylori CB1614 harboring rpoBL525I/D530N at 1:1 compound to rifampicin molar ratio measured after 5 days in presence of rifampicin by agar dilution method; assay type: functional; conditions: CB1614, 120 h, time 5 day; outline: as §1
Fusobacterium nucleatum = assay: Antibacterial activity against Fusobacterium nucleatum ATCC 10953; assay type: functional
Helicobacter pylori [16] = assay: Antibacterial activity against Helicobacter pylori clinical isolate USA; assay type: functional
Syrian golden hamster [17] = assay: Antibacterial activity against Clostridioides difficile UNT-103-1 infected in Syrian hamster assessed as mortality at 100 mg/kg, po administered once a daily for 5 days after 18 hrs post 10 mg/kg clindamycin treatment and measured upto 21 days; assay type: functional, Mesocricetus auratus; conditions: time <= 21 day
Outline: (§4)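 Male Golden Syrian hamsters (80-90 g), housed singly, were gavaged with C. difficile UNT103-1 grown in sporulation medium broth and diluted to OD600 1 in prereduced broth. […] From 18 h later, drug or vehicle was given by oral gavage once daily for 5 days. Survival was recorded through day 21.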

Clostridioides difficile [18] = assay: Antibacterial activity against rifampicin-resistant Clostridioides difficile harboring rpoBQ489K mutant; assay type: functional
Gardnerella vaginalis [19] = assay: Antibacterial activity against Gardnerella vaginalis ATCC 49145; assay type: functional
Clostridioides difficile [20] = assay: Antibacterial activity against fluoroquinolone-resistant Clostridioides difficile CB1941 harboring gyrAD71Y/T82A mutant at 1:1 compound to rifampicin molar ratio measured after 3 days in presence of rifampicin; assay type: functional; conditions: CB1941, 72 h, time 3 day
Helicobacter pylori [21] = assay: Antibacterial activity against metronidazole/rifampicin-resistant Helicobacter pylori CB1893 harboring rpoBL525I/D530N/rdxAR16S mutant measured after 5 days by agar dilution method; assay type: functional; conditions: CB1893, 120 h, time 5 day; outline: as §1
Actinomyces naeslundii = assay: Antibacterial activity against Actinomyces naeslundii ATCC 1210; assay type: functional
Gardnerella vaginalis [22] = assay: Antibacterial activity against Gardnerella vaginalis clinical isolate China; assay type: functional
Gardnerella vaginalis [23] = assay: Antibacterial activity against Gardnerella vaginalis ATCC 14018; assay type: functional
Clostridium sporogenes = assay: Antibacterial activity against Clostridium sporogenes ATCC 19404; assay type: functional
Helicobacter pylori [24] = assay: Antibacterial activity against Helicobacter pylori ATCC 700392 at 1:1 compound to rifampicin molar ratio measured after 5 days in presence of rifampicin by agar dilution method; assay type: functional; conditions: ATCC 700392, 120 h, time 5 day; outline: as §3
Clostridioides difficile [25] = assay: Antibacterial activity against Clostridioides difficile clinical isolate China; assay type: functional
Helicobacter pylori [26] = assay: Antibacterial activity against metronidazole/rifampicin-resistant Helicobacter pylori CB1771 harboring rpoBL525I/D530N/rdxAE75stop mutant at 1:1 compound to rifampicin molar ratio measured after 5 days in presence of rifampicin by agar dilution method; assay type: functional; conditions: CB1771, 120 h, time 5 day; outline: as §2
Peptostreptococcus sp. = assay: Antibacterial activity against Peptostreptococcus magnus ATCC 14956; assay type: functional
Clostridioides difficile [27] = assay: Antibacterial activity against rifampicin-resistant Clostridioides difficile CB1934 harboring rpoBQ489K mutant at 1:1 compound to rifampicin molar ratio measured after 3 days in presence of rifampicin; assay type: functional; conditions: CB1934, 72 h, time 3 day
Helicobacter pylori [28] = assay: Antibacterial activity against metronidazole-resistant Helicobacter pylori CB1573 harboring rdxAR16S mutant at 1:1 compound to rifabutin molar ratio measured after 5 days in presence of rifabutin by agar dilution method; assay type: functional; conditions: CB1573, 120 h, time 5 day; outline: as §1
Helicobacter pylori [29] = assay: Antibacterial activity against Helicobacter pylori ATCC 700392 at 1:1 compound to rifabutin molar ratio measured after 5 days in presence of rifabutin by agar dilution method; assay type: functional; conditions: ATCC 700392, 120 h, time 5 day
Outline: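 Agar dilution per CLSI. Wild-type H. pylori ATCC 700392 (CB1531). Drugs prepared from 100× stocks as 2-fold dilutions in Mueller–Hinton agar with aged (≥2 weeks) sheep blood (5% v/v). Combinations were at 1:1 molar ratio. MIC read after 5 days at 35 °C under microaerobic atmosphere from a campylobacter gas-generating system.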

Fannyhessea vaginae = assay: Antibacterial activity against Atopobium vaginae BAA-55; assay type: functional
Syrian golden hamster [30] = assay: Antibacterial activity against Clostridioides difficile UNT-103-1 infected in Syrian hamster assessed as mortality at 20 mg/kg, po administered once a daily for 5 days after 18 hrs post 10 mg/kg clindamycin treatment and measured upto 21 days; assay type: functional, Mesocricetus auratus; conditions: time <= 21 day; outline: as §4

## Cc1ncc([N+](=O)[O-])n1CCO [METRONIDAZOLE]
Helicobacter pylori [1]
  MIC: 32 µg/mL (≈ 187 µM)
Clostridioides difficile [2]
  MIC: ≤ 0.03 µg/mL
Clostridioides difficile [3]
  MIC: 2 µg/mL
Clostridioides difficile [4]
  MIC: 2 µg/mL
Bacteroides uniformis
  MIC: > 256 µg/mL
Helicobacter pylori [5]
  MIC: > 32 µg/mL
Helicobacter pylori [6]
  MIC: > 32 µg/mL
Gardnerella vaginalis [7]
  MIC: ≥ 2 µg/mL
  MIC90: 64 µg/mL (≈ 374 µM)
Bacteroides fragilis
  MIC: > 256 µg/mL
[8]
  MIC: 1 µg/mL (≈ 5.84 µM)
Phocaeicola vulgatus
  MIC: 128 µg/mL (≈ 748 µM)
Clostridioides difficile [9]
  MIC: ≤ 0.03 µg/mL
Helicobacter pylori [10]
  MIC: ≥ 0.25 µg/mL
  MIC90: ≥ 16 µg/mL
Helicobacter pylori [11]
  MIC: 8 µg/mL
Clostridioides difficile [12]
  MIC: 0.12 µg/mL (≈ 0.701 µM)
Helicobacter pylori [13]
  MIC: 1 µg/mL
Campylobacter gracilis
  MIC: > 256 µg/mL
Staphylococcus aureus
  MIC: > 32 µg/mL
Veillonella parvula
  MIC: 2 µg/mL (≈ 11.7 µM)
Helicobacter pylori [14]
  MIC: 32 µg/mL (≈ 187 µM)
Helicobacter pylori [15]
  MIC: 8 µg/mL
Fusobacterium nucleatum
  MIC: 0.06 µg/mL (≈ 0.351 µM)
Helicobacter pylori [16]
  MIC90: 128 µg/mL (≈ 748 µM)
Syrian golden hamster [17]
  Activity: 100%
Clostridioides difficile [18]
  MIC: > 8 µg/mL
Gardnerella vaginalis [19]
  MIC: 4 µg/mL (≈ 23.4 µM)
Clostridioides difficile [20]
  MIC: ≤ 0.03 µg/mL
Helicobacter pylori [21]
  MIC: 32 µg/mL (≈ 187 µM)
Actinomyces naeslundii
  MIC: 256 µg/mL (≈ 1500 µM)
Gardnerella vaginalis [22]
  MIC: ≥ 16 µg/mL
  MIC90: ≥ 32 µg/mL
Gardnerella vaginalis [23]
  MIC: 4 µg/mL (≈ 23.4 µM)
Clostridium sporogenes
  MIC: 0.06 µg/mL (≈ 0.351 µM)
Helicobacter pylori [24]
  MIC: 0.5 µg/mL
Clostridioides difficile [25]
  MIC: ≤ 0.06 µg/mL
  MIC90: 0.125 µg/mL (≈ 0.73 µM)
Helicobacter pylori [26]
  MIC: > 32 µg/mL
Peptostreptococcus sp.
  MIC: 1 µg/mL (≈ 5.84 µM)
Clostridioides difficile [27]
  MIC: 2 µg/mL
Helicobacter pylori [28]
  MIC: ≤ 0.002 µg/mL
Helicobacter pylori [29]
  MIC: ≤ 0.002 µg/mL
Fannyhessea vaginae
  MIC: 128 µg/mL (≈ 748 µM)

## CN[C@H](CC(C)C)C(=O)N[C@H]1C(=O)N[C@@H](CC(N)=O)C(=O)N[C@H]2C(=O)N[C@H]3C(=O)N[C@H](C(=O)N[C@H](C(=O)O)c4cc(O)cc(O)c4-c4cc3ccc4O)[C@H](O)c3ccc(c(Cl)c3)Oc3cc2cc(c3O[C@@H]2O[C@H](CO)[C@@H](O)[C@H](O)[C@H]2O[C@H]2C[C@](C)(N)[C@H](O)[C@H](C)O2)Oc2ccc(cc2Cl)[C@H]1O [VANCOMYCIN]
Syrian golden hamster [30]
  Activity: 80%
